Data reported in ChEMBL document CHEMBL1155043, “Complexation of the anti-Trypanosoma cruzi drug benznidazole improves solubility and efficacy” (J Med Chem, 2008).
In brackets after ≈: the same amount, converted by molar mass. Activity calls are given as the source filed them. The calls are words filed in the database; no cut-off is given here.

What was measured:
Trypanosoma cruzi [1] = assay: Antitrypanosomal activity against Trypanosoma cruzi Y infected in Swiss mouse assessed as survivality at 385 umol/kg, po for 1 day after 15 days; assay type: functional
Outline: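 Female Swiss mice, 5-6 weeks old, infected intraperitoneally with 1.0 × 10^3 Y-strain bloodstream trypomastigotes. A single oral dose in PBS was given only on the first day after infection. Groups of six, with infected controls. Survival was followed, and parasitemia was counted as motile trypomastigotes in 5 µL tail blood.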

Trypanosoma cruzi [2] = assay: Antiproliferative activity against Trypanosoma cruzi Y epimastigotes assessed as number of motile forms at 0.1 mM after 4 hrs by hemocytometer; assay type: functional; conditions: read-out: GI
Outline: (§1)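 Y strain epimastigotes grown in Schneider's medium with 20% fetal calf serum, taken in exponential phase, PBS-washed, resuspended to 2.0 × 10^6/mL. Plated in triplicate with compound diluted in PBS, incubated at 37 °C, 5% CO2. Motile forms counted by hemocytometer; % growth inhibition = {1 - [(LDt - LDt0)/(LCt - LCt0)]} × 100 against untreated wells.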

Trypanosoma cruzi [3] = assay: Antiproliferative activity against Trypanosoma cruzi Y epimastigotes assessed as number of motile forms at 1 mM after 1 hr by hemocytometer; assay type: functional; conditions: read-out: GI; outline: as §1
Trypanosoma cruzi [4] = assay: Antitrypanosomal activity against Trypanosoma cruzi Y infected in Swiss mouse assessed as decrease in parasitemia at 385 umol/kg, po after 15 consecutive days; assay type: functional, organism-based
Trypanosoma cruzi [5] = assay: Antitrypanosomal activity against Trypanosoma cruzi Y infected in Swiss mouse assessed as survivality at 100 nmol/kg, ip after 15 consecutive days; assay type: functional, organism-based
Outline: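 Female Swiss mice, 5-6 weeks old, groups of six, infected ip with 1.0 × 10^3 Y strain bloodstream trypomastigotes. Treated ip in 100 µL PBS daily for 15 consecutive days. Controls were untreated or PBS-only infected mice. Survival followed up to 120 days.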

[6] = Aqueous solubility at pH 6.5; assay type: physicochemical
Outline: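 Solubility measured in a bio-relevant medium simulating fasted proximal small intestine: 3 mM sodium taurocholate, 0.75 mM lecithin, KH2PO4, KCl, pH 6.5, 37 °C. Excess compound stirred 24 h in 5 mL, filtered through 0.45 µm, diluted, and quantified by UV-vis at 323 nm (ε = 4.5 × 10^3 M-1 cm-1), in triplicate.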

Trypanosoma cruzi [7] = assay: Antiproliferative activity against Trypanosoma cruzi Y epimastigotes assessed as number of motile forms at 1 mM after 24 hrs by hemocytometer; assay type: functional; conditions: read-out: GI; outline: as §1
Trypanosoma cruzi [8] = assay: Antiproliferative activity against Trypanosoma cruzi Y epimastigotes assessed as number of motile forms at 0.5 mM after 1 hr by hemocytometer; assay type: functional; conditions: read-out: GI; outline: as §1
V79 = assay: Cytotoxicity against chinese hamster V79 cells; assay type: cell-based; conditions: Cricetulus griseus
Trypanosoma cruzi [9] = assay: Antiproliferative activity against Trypanosoma cruzi Y epimastigotes assessed as number of motile forms at 0.1 mM after 24 hrs by hemocytometer; assay type: functional; conditions: read-out: GI; outline: as §1
Trypanosoma cruzi [10] = assay: Antiproliferative activity against Trypanosoma cruzi Y epimastigotes assessed as number of motile forms at 1 mM after 4 hrs by hemocytometer; assay type: functional; conditions: read-out: GI; outline: as §1
Trypanosoma cruzi [11] = assay: Antitrypanosomal activity against Trypanosoma cruzi Y infected in Swiss mouse assessed as survivality at 385 umol/kg, po after 15 consecutive days; assay type: functional
Outline: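 Female Swiss mice, 5-6 weeks old, infected intraperitoneally with 1.0 × 10^3 Y-strain bloodstream trypomastigotes from an infected mouse. Oral dosing once daily in PBS for 15 consecutive days. Groups of six; untreated or PBS-only infected controls. Parasitemia counted as motile trypomastigotes in 5 µL tail blood, and survival of the treated animals recorded.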

Trypanosoma cruzi [12] = assay: Antitrypanosomal activity against bloodstream trypomastigote of Trypanosoma cruzi Y assessed as number of motile forms after 1 hr by hemocytometer; assay type: functional, organism-based
Outline: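 Bloodstream trypomastigotes (Y strain) taken from mice at peak parasitemia, resuspended to 1.0 × 10^6/mL. Triplicate wells with compound in PBS at 0.1, 0.25, 0.5 and 1.0 mM, 37 °C, 5% CO2, 1 h. Motile forms counted by hemocytometer; % trypanocidal activity = [1 - (LDt/LCt)] × 100 against untreated wells.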

Trypanosoma cruzi [13] = assay: Antiproliferative activity against Trypanosoma cruzi Y epimastigotes assessed as number of motile forms at 0.1 mM after 1 hr by hemocytometer; assay type: functional; conditions: read-out: GI; outline: as §1
Trypanosoma cruzi [14] = assay: Antiproliferative activity against Trypanosoma cruzi Y epimastigotes assessed as number of motile forms at 0.5 mM after 24 hrs by hemocytometer; assay type: functional; conditions: read-out: GI; outline: as §1
Trypanosoma cruzi [15] = assay: Antiproliferative activity against Trypanosoma cruzi Y epimastigotes assessed as number of motile forms at 0.5 mM after 4 hrs by hemocytometer; assay type: functional; conditions: read-out: GI; outline: as §1
Trypanosoma cruzi [16] = assay: Antitrypanosomal activity against Trypanosoma cruzi Y epimastigotes assessed as number of motile forms after 24 hrs by hemocytometer; assay type: functional, organism-based
Outline: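 Y strain epimastigotes in Schneider's medium with 20% FCS, exponential phase, PBS-washed, 2.0 × 10^6/mL. Triplicate wells with compound in PBS at 0.1, 0.25, 0.5 and 1.0 mM, 37 °C, 5% CO2, 24 h. Motile forms counted by hemocytometer; IC50 taken as 50% antiproliferative activity. Mean ± SEM, n = 3.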

SMILES: O=C(Cn1ccnc1[N+](=O)[O-])NCc1ccccc1 [BENZNIDAZOLE]
- survival at 385 µmol/kg (Trypanosoma cruzi [1]): 20%
- inhibition of growth at 100 µM (Trypanosoma cruzi [2]): 11%
- inhibition of growth at 1000 µM (Trypanosoma cruzi [3]): 7%
- Activity (Trypanosoma cruzi [4]): Active
- Activity (Trypanosoma cruzi [5]): inactive
- solubility [6]: 400 µg/mL (≈ 1540 µM)
- inhibition of growth at 1000 µM (Trypanosoma cruzi [7]): 31%
- inhibition of growth at 500 µM (Trypanosoma cruzi [8]): 0%
- IC50 (V79): 2000 µM
- inhibition of growth at 100 µM (Trypanosoma cruzi [9]): 15%
- inhibition of growth at 1000 µM (Trypanosoma cruzi [10]): 24%
- survival at 385 µmol/kg (Trypanosoma cruzi [11]): 100%
- IC50 (Trypanosoma cruzi [12]): > 1000 µM
- inhibition of growth at 100 µM (Trypanosoma cruzi [13]): 0%
- inhibition of growth at 500 µM (Trypanosoma cruzi [14]): 26%
- inhibition of growth at 500 µM (Trypanosoma cruzi [15]): 15%
- IC50 (Trypanosoma cruzi [16]): > 1000 µM
